Laboratory results: article PMC11008256 (Cell reports. Physical science, 2024)
Where a name gives a salt, the structure may show the parent alone. Ends that are not written are not given here. Peptide text beside a SMILES is read from it.

How the values were obtained:
[1] = system: K. pneumoniae NTUH K2044; test: Antimicrobial activity, broth microdilution MIC; type: cell-based, Klebsiella pneumoniae; details: LB used for MIC testing to determine dosage for skin model
Outline: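 Log-phase cells (an overnight LB culture diluted 1:100 in MHB at 37°C) seeded at 1 × 10^6 CFU mL-1 in LB for skin-model dosing, rather than the usual MHB. Peptide and polymyxin B control prepared in BSA buffer and tested at 0.0625–128 µmol L-1. Growth read as OD600; three independent replicates.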

[2] = system: K. pneumoniae NTUH K2044; test: Skin abscess mouse model; type: in vivo, female CD-1 mice; details: single topical dose at MIC, monitored 4 days, n = 6
[3] = system: Human red blood cells; test: Hemolytic activity assay; type: cell-based; details: 1 to 128 μmol L^−1, 4 h room temperature, absorbance 405 nm
[4] = Peptide:polysaccharide aggregation assay; parameters: species or system Klebsiella pneumoniae; details: 100 μmol L^−1 peptide, 300 μg mL^−1 polysaccharide
Outline: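 Polysaccharide hot-phenol-extracted from an overnight LB culture (60 min, 68°C; chloroform; ethanol precipitation) and quantified by uronic acid assay. Mixed with peptide in 10 mM potassium phosphate, then immediately spun 15,600 rpm for 15 min. Pellets resuspended in water, run on 4–8% bis-tris SDS-PAGE beside 2 µg purified polysaccharide, and Alcian blue-stained. Band density measured with the no-peptide control subtracted as background. Triplicate; ±SEM.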

[5] = system: pre-formed biofilms of K. pneumoniae NTUH K2044; test: Biofilm eradication; type: cell-based, Klebsiella pneumoniae; details: 60 μmol L^−1, 24 h
Outline: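 Overnight NTUH K2044 culture diluted to OD600 0.5 in TSB + 0.5% glucose. Biofilms grown 24 h at 37°C static in 35 mm dishes. Peptide diluted in BSA buffer (0.2% BSA, 0.01% acetic acid) plus MHB; untreated control received buffer plus MHB. Treatment 24 h at 37°C static. Dispersed cells and PBS-washed (×3), PBS-resuspended biofilm plated for CFU mL-1. ±SEM; one-way ANOVA with Dunnett versus untreated.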

[6] = system: K. pneumoniae NTUH K2044 biofilm matrix polysaccharides; test: Confocal microscopy imaging of biofilm polysaccharide matrix; type: cell-based, Klebsiella pneumoniae

Molecule | MIC used as dose for skin model [1] | mouse weight changes, skin damage (proxy of toxicity) [2] | hemolysis [3] | aggregation with extracellular polysaccharides (in words) [4] | biofilm and dispersed CFU mL^−1 [5] | effect on biofilm polysaccharide matrix (confocal) ([6]; 15 μmol L^−1, 24 h, concanavalin A Texas red stain) | effect on biofilm polysaccharide matrix (confocal) ([6]; 60 μmol L^−1, 24 h)
RRIRPRPPRLPRPRPRPLPFPRPGPRPIPRPLPFP [Bac7 (1–35)] | 2 µM | No variations in weight, damage to the skin tissue, or other harmful consequences | limited ability to lyse red blood cells | – | – | – | –
PRPIPRPLPFPRPGPRPIPRPLPFPRPGPRPIPRP [Bac7 (24–59)] | – | – | – | highest aggregation potential | did not significantly change | drop in overall height (30 μm) and moderate change in the polysaccharide matrix | polysaccharide matrix loss from the upper layers of the biofilm
CC[C@H](C)CCCCC(=O)N[C@@H](CCN)C(=O)N[C@H](C(=O)N[C@@H](CCN)C(=O)N[C@H]1CCNC(=O)[C@H]([C@@H](C)O)NC(=O)[C@H](CCN)NC(=O)[C@H](CCN)NC(=O)[C@H](CC(C)C)NC(=O)[C@@H](Cc2ccccc2)NC(=O)[C@H](CCN)NC1=O)[C@@H](C)O [polymyxin B, polymyxin B sulfate, reference compound] (HELM PEPTIDE1{[CC[C@H](C)CCCCC(=O)[*:2]].[Dab].T.[Dab].[Dab].[Dab].[dF].L.[Dab].[Dab].T}$PEPTIDE1,PEPTIDE1,5:R3-11:R2$$$V2.0; N-terminus assumed; bridges inferred) | 1 µM | No variations in weight, damage to the skin tissue, or other harmful consequences | – | – | – | – | –
